Reference: ChEMBL document CHEMBL1122431, “Carbocyclic analogues of 5-substituted uracil nucleosides: synthesis and antiviral activity” (1983)
Values after ≈ are worked out from the molar mass of the structure shown.

Legend:
Format in all cases: functional
Human alphaherpesvirus 1 [1] = experiment: Antiviral activity against herpes simplex virus(1) strain 377.
How it was run: (§1)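 Inhibition of virus-induced cytopathogenic effect (CPE) in primary rabbit kidney cell cultures challenged with HSV-1 strain 377 or HSV-2 strain MS. HSV-2 testing followed the same procedure. Activity was scored as a virus rating (VR).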

Human alphaherpesvirus 1 [2] = experiment: Antiviral activity against herpes simplex virus(1) strain 377, expressed as virus rating; how it was run: as §1
Human alphaherpesvirus 1 [3] = experiment: Minimum inhibitory concentration (MIC50) in Herpes simplex virus type-1 (HSV-1) using 377 strain at 0.9 virus rating. Experiment 2
How it was run: (§2)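 Inhibition of virus-induced CPE in primary rabbit kidney cell cultures infected with HSV-1 strain 377 or HSV-2 strain MS. Potency was taken as the minimum inhibitory concentration (MIC50), in μg/mL, alongside the virus rating.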

Human alphaherpesvirus 1 [4] = experiment: Antiviral activity against herpes simplex virus(1) strain 377, expressed as virus rating. Experiment 2; how it was run: as §1
Human alphaherpesvirus 1 [5] = experiment: Minimum inhibitory concentration (MIC50) in Herpes simplex virus type-1 (HSV-1) using 377 strain. Experiment 1; how it was run: as §2
Human alphaherpesvirus 1 [6] = experiment: Antiviral activity against herpes simplex virus(1) strain 377, expressed as virus rating. Experiment 1; how it was run: as §1
Human alphaherpesvirus 1 [7] = experiment: Minimum inhibitory concentration (MIC50) in Herpes simplex virus type-1 (HSV-1) using 377 strain.; how it was run: as §2
Human alphaherpesvirus 2 [8] = experiment: Antiviral activity against herpes simplex virus(2) strain MS expressed as virus rating; how it was run: as §1
Human alphaherpesvirus 2 [9] = experiment: Minimum inhibitory concentration (MIC50) in Herpes simplex virus type-2 (HSV-2) using MS strain.; how it was run: as §2
Human alphaherpesvirus 1 [10] = experiment: Minimum inhibitory concentration (MIC50) in Herpes simplex virus type-1 (HSV-1) using 377 strain. Experiment 2.; how it was run: as §2
Human alphaherpesvirus 2 [11] = experiment: Antiviral activity against herpes simplex virus(2) strain MS expressed as virus rating.; how it was run: as §1
Human alphaherpesvirus 2 [12] = experiment: Antiviral activity against herpes simplex virus(2) strain MS expressed as virus rating. Experiment 2; how it was run: as §1
Human alphaherpesvirus 1 [13] = experiment: Minimum inhibitory concentration (MIC50) in Herpes simplex virus type-1 (HSV-1) using 377 strain. Experiment 3; how it was run: as §2
Human alphaherpesvirus 2 [14] = experiment: Minimum inhibitory concentration (MIC50) in Herpes simplex virus type-2 (HSV-2) using MS strain. Experiment 2; how it was run: as §2
Human alphaherpesvirus 1 [15] = experiment: Antiviral activity against herpes simplex virus(1) strain 377, expressed as virus rating. Experiment 3; how it was run: as §1
Human alphaherpesvirus 1 [16] = experiment: Minimum inhibitory concentration (MIC50) in Herpes simplex virus type-1 (HSV-1) using 377 strain. Experiment 2; how it was run: as §2
Human alphaherpesvirus 2 [17] = experiment: Minimum inhibitory concentration (MIC50) in Herpes simplex virus type-2 (HSV-2) using MS strain. Experiment 1; how it was run: as §2
Human alphaherpesvirus 1 [18] = experiment: Minimum inhibitory concentration (MIC50) in Herpes simplex virus type-1 (HSV-1) using 377 strain. Experiment 4; how it was run: as §2
Human alphaherpesvirus 2 [19] = experiment: Antiviral activity against herpes simplex virus(2) strain MS expressed as virus rating. Experiment 1; how it was run: as §1
Human alphaherpesvirus 1 [20] = experiment: Antiviral activity against herpes simplex virus(1) strain 377, expressed as virus rating. Experiment 4; how it was run: as §1
Human alphaherpesvirus 1 [21] = experiment: Minimum inhibitory concentration (MIC50) in Herpes simplex virus type-1(HSV-1) using 377 strain.; how it was run: as §2
Human alphaherpesvirus 2 [22] = experiment: Minimum inhibitory concentration (MIC50) in Herpes simplex virus type-2(HSV-2) using MS strain.; how it was run: as §2

O=c1[nH]c(=O)n(C2CC(CO)CC2O)cc1Br (stereo not given)
Virus rating (Human alphaherpesvirus 1 [1]): 0

O=c1[nH]c(=O)n(C2CC(CO)C(O)C2O)cc1I (stereo not given)
Virus rating (Human alphaherpesvirus 1 [1]): 0

Nc1cn(C2CC(CO)CC2O)c(=O)[nH]c1=O (stereo not given)
Virus rating (Human alphaherpesvirus 1 [1]): 0

O=c1ccn(C2CC(O)C(CO)C2)c(=O)[nH]1 (stereo not given)
Virus rating (Human alphaherpesvirus 1 [2]): 0

CC(=O)OCC1CC(n2cc(Br)c(=O)[nH]c2=O)CC1OC(C)=O (stereo not given)
MIC50 (Human alphaherpesvirus 1 [3]): 100 µg/mL (≈ 257 µM)
Virus rating (Human alphaherpesvirus 1 [4]): 0.9
MIC50 (Human alphaherpesvirus 1 [5]): 92 µg/mL (≈ 236 µM)
Virus rating (Human alphaherpesvirus 1 [6]): 1.3

O=c1[nH]c(=O)n([C@H]2C[C@H](O)[C@@H](CO)O2)cc1I [IDOXURIDINE]
Virus rating (Human alphaherpesvirus 1 [2]): 7.4
MIC50 (Human alphaherpesvirus 1 [7]): 0.3 µg/mL (≈ 0.847 µM)
Virus rating (Human alphaherpesvirus 2 [8]): 5
MIC50 (Human alphaherpesvirus 2 [9]): 1 µg/mL (≈ 2.82 µM)

Nc1cn(C2CC(CO)C(O)C2O)c(=O)[nH]c1=O (stereo not given)
Virus rating (Human alphaherpesvirus 1 [1]): 0

O=c1[nH]c(=O)n(C2CC(CO)C(O)C2O)cc1Br (stereo not given)
Virus rating (Human alphaherpesvirus 1 [1]): 0

O=c1[nH]c(=O)n(C2CC(CO)CC2O)cc1I (stereo not given)
Virus rating (Human alphaherpesvirus 1 [1]): 0

O=c1[nH]c(=O)n(C2CC(CO)C(O)C2O)cc1CO (stereo not given)
Virus rating (Human alphaherpesvirus 1 [2]): 0.3
Virus rating (Human alphaherpesvirus 2 [8]): 0

O=c1[nH]c(=O)n([C@H]2C[C@H](O)[C@@H](CO)O2)cc1F [FLOXURIDINE]
Virus rating (Human alphaherpesvirus 1 [1]): 0
Virus rating (Human alphaherpesvirus 2 [8]): 0

CNc1cn(C2CC(CO)C(O)C2O)c(=O)[nH]c1=O (stereo not given)
Virus rating (Human alphaherpesvirus 1 [1]): 0

O=c1[nH]c(=O)n(C2CC(CO)C(O)C2O)cc1F (stereo not given)
Virus rating (Human alphaherpesvirus 1 [1]): 0

Cc1cn(C2CC(CO)C(O)C2O)c(=O)[nH]c1=O (stereo not given)
Virus rating (Human alphaherpesvirus 1 [1]): 0

Cc1cn([C@@H]2C[C@H](CO)[C@@H](O)C2)c(=O)[nH]c1=O
MIC50 (Human alphaherpesvirus 1 [7]): 0.8 µg/mL (≈ 3.33 µM)
Virus rating (Human alphaherpesvirus 1 [1]): 5.4
Virus rating (Human alphaherpesvirus 2 [8]): 3.2
MIC50 (Human alphaherpesvirus 2 [9]): 7 µg/mL (≈ 29.1 µM)

O=c1ccn(C2CC(CO)CC2O)c(=O)[nH]1 (stereo not given)
Virus rating (Human alphaherpesvirus 1 [1]): 0

O=c1ccn(C2CC(CO)C(O)C2O)c(=O)[nH]1 (stereo not given)
Virus rating (Human alphaherpesvirus 1 [1]): 0

Cc1cn(C2CC(CO)CC2O)c(=O)[nH]c1=O (stereo not given)
Virus rating (Human alphaherpesvirus 1 [1]): 0.4

CC(=O)OCC1CC(OC(C)=O)C(n2cc(Br)c(=O)[nH]c2=O)C1 (stereo not given)
Virus rating (Human alphaherpesvirus 1 [2]): 0

CN(C)c1cn(C2CC(O)C(CO)C2)c(=O)[nH]c1=O (stereo not given)
Virus rating (Human alphaherpesvirus 1 [1]): 0

Nc1cn(C2CC(O)C(CO)C2)c(=O)[nH]c1=O (stereo not given)
Virus rating (Human alphaherpesvirus 1 [2]): 0.1

Nc1ncnc2c1ncn2[C@@H]1O[C@H](CO)[C@@H](O)[C@@H]1O [VIDARABINE]
Virus rating (Human alphaherpesvirus 1 [2]): 2.7
MIC50 (Human alphaherpesvirus 1 [7]): 9.8 µg/mL (≈ 36.7 µM)
Virus rating (Human alphaherpesvirus 2 [8]): 2.3
MIC50 (Human alphaherpesvirus 2 [9]): 20.1 µg/mL (≈ 75.2 µM)

CC(=O)OCC1CC(n2cc(I)c(=O)[nH]c2=O)CC1OC(C)=O (stereo not given)
MIC50 (Human alphaherpesvirus 1 [10]): 25 µg/mL (≈ 57.3 µM)
Virus rating (Human alphaherpesvirus 1 [4]): 1.6
MIC50 (Human alphaherpesvirus 1 [5]): 10 µg/mL (≈ 22.9 µM)
Virus rating (Human alphaherpesvirus 1 [6]): 2.4

CCCCNc1cn(C2CC(O)C(CO)C2)c(=O)[nH]c1=O (stereo not given)
Virus rating (Human alphaherpesvirus 2 [11]): 0.7
MIC50 (Human alphaherpesvirus 1 [7]): 290 µg/mL (≈ 975 µM)
Virus rating (Human alphaherpesvirus 1 [1]): 2
MIC50 (Human alphaherpesvirus 2 [9]): 1000 µg/mL (≈ 3360 µM)

O=c1[nH]c(=O)n(C2CC(CO)CC2O)cc1F (stereo not given)
Virus rating (Human alphaherpesvirus 1 [1]): 0

O=c1[nH]c(=O)n([C@@H]2C[C@H](CO)[C@@H](O)C2)cc1I
Virus rating (Human alphaherpesvirus 2 [12]): 3.4
MIC50 (Human alphaherpesvirus 1 [13]): 0.1 µg/mL (≈ 0.284 µM)
MIC50 (Human alphaherpesvirus 2 [14]): 20 µg/mL (≈ 56.8 µM)
Virus rating (Human alphaherpesvirus 1 [15]): 7.9
MIC50 (Human alphaherpesvirus 1 [16]): 0.3 µg/mL (≈ 0.852 µM)
MIC50 (Human alphaherpesvirus 2 [17]): 32 µg/mL (≈ 90.9 µM)
MIC50 (Human alphaherpesvirus 1 [18]): 0.4 µg/mL (≈ 1.14 µM)
Virus rating (Human alphaherpesvirus 1 [4]): 7.1
Virus rating (Human alphaherpesvirus 2 [19]): 2.9
Virus rating (Human alphaherpesvirus 1 [20]): 7.4
MIC50 (Human alphaherpesvirus 1 [5]): 0.4 µg/mL (≈ 1.14 µM)
Virus rating (Human alphaherpesvirus 1 [6]): 6.5

CNc1cn(C2CC(O)C(CO)C2)c(=O)[nH]c1=O (stereo not given)
Virus rating (Human alphaherpesvirus 2 [11]): 1.2
MIC50 (Human alphaherpesvirus 1 [13]): 25 µg/mL (≈ 97.9 µM)
Virus rating (Human alphaherpesvirus 1 [15]): 4.5
MIC50 (Human alphaherpesvirus 1 [16]): 15 µg/mL (≈ 58.8 µM)
Virus rating (Human alphaherpesvirus 1 [4]): 3.9
MIC50 (Human alphaherpesvirus 2 [9]): 229 µg/mL (≈ 897 µM)
MIC50 (Human alphaherpesvirus 1 [5]): 10 µg/mL (≈ 39.2 µM)
Virus rating (Human alphaherpesvirus 1 [6]): 4.2

O=c1[nH]c(=O)n(C2CC(O)C(CO)C2)cc1Br (stereo not given)
MIC50 (Human alphaherpesvirus 1 [21]): 0.3 µg/mL (≈ 0.983 µM)
Virus rating (Human alphaherpesvirus 1 [1]): 6.2
MIC50 (Human alphaherpesvirus 2 [22]): 32 µg/mL (≈ 105 µM)
Virus rating (Human alphaherpesvirus 2 [8]): 1.5

CNc1cn(C2CC(CO)CC2O)c(=O)[nH]c1=O (stereo not given)
Virus rating (Human alphaherpesvirus 1 [1]): 0
